# Screening results as filed in PubChem BioAssay.
# An excerpt weighted towards active compounds, which were near 3.7% of everything screened.
# KCNK9 inh – human KCNK9 channel inhibition | B-score at 10 µM | Q9NPC2 | 310,000 compounds, 1.2% hits | HEK293 KCNK9, FluxOR thallium flux fluorescence; stronger effect = lower value;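 active means ratio B-score over 3 SD below the library mean, with starting fluorescence within 5 SD of its mean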;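 further: negative B-score means less thallium flux so channel inhibition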
# Target sequence (Q9NPC2 whole entry, looked up): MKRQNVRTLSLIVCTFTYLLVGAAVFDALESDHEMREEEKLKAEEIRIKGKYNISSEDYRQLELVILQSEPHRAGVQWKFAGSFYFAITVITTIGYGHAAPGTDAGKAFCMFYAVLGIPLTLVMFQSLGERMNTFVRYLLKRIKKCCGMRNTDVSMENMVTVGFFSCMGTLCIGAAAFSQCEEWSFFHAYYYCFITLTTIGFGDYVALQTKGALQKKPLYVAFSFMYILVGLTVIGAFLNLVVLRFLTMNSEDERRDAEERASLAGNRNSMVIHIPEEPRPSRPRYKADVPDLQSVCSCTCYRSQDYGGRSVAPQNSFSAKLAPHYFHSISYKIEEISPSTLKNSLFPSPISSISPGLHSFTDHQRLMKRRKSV
# Kir21 block – blocks the mouse Kir2.1 inward-rectifier potassium channel; B-score at 10 µM; 310,000 compounds, 0.85% hits; HEK293-Kir2.1, FluxOR thallium flux fluorescence; stronger effect = lower value;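 active means fluorescence ratio B-score at or below minus 3 SD of library scores, with starting-brightness B-score within 2 SD, cut at about -4.2 in these data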;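 further: channel flux triggered by added potassium and thallium sulfate stimulus; B-score of peak minus minimum fluorescence over baseline after thallium stimulus; more negative B-score means stronger Kir2.1 block with less thallium influx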
# hERG protect – compounds protecting human hERG from proarrhythmic drug block. 310,000 compounds, 0.51% hits. Q12809. activation (rescue from dofetilide block), less the hit threshold, % at 10 µM. CHO-hERG, FluxOR thallium flux, dofetilide IC70 present;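 active means activation above the mean of controls blocked by dofetilide plus 5 SD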;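 further: thallium influx through hERG after potassium depolarization seen as dye fluorescence rise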
# KCNQ1 block – human KCNQ1 channel inhibition | 310,000 compounds, 1.3% hits | B-score at 10 µM | P51787 | CHO-K1 KCNQ1, FluxOR thallium flux fluorescence; stronger effect = higher value | AID 2642;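 active means compounds whose thallium flux B-score, printed positive for inhibition, exceeds three library SD while starting fluorescence stays within three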;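 further: channel opened by potassium depolarization with thallium stimulus after 20 min compound exposure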
# KCNK3 inh – human KCNK3 channel inhibition, primary screen. O14649. CHO-KCNK3 thallium flux, FluxOR fluorescence; stronger effect = lower value. B-score at 10 µM. 340,000 compounds, 0.84% hits. AID 602410;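 active means B-score under library mean minus 4 SD, starting fluorescence ratio at most library mean plus 5 SD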;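 further: more negative B-score means stronger inhibition of thallium flux through KCNK3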
# KCNQ1 act – potentiates or activates the human KCNQ1 potassium channel. P51787. CHO-K1 KCNQ1, thallium flux FluxOR fluorescence; stronger effect = higher value. B-score at 10 µM. 310,000 compounds, 0.35% hits;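 active means fluorescence ratio B-score, a plate-corrected score, at least three library SD, with initial intensity B-score within 5 SD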
#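 Test system: CHO-K1 cells stably expressing KCNQ1 / Medium: assay buffer / Also added: depolarizing K+/Tl+ stimulus, K2SO4 and Tl2SO4 each 12.5 mM in 5x stock / Incubation: 90 min dye loading and 20 min compound exposure, both at room temperature / Signal: thallium influx via FluxOR fluorescence, kinetic imaging / Evaluation: B score of baseline-normalized fluorescence ratio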
# An asterisk follows results filed as active; i = inactive; x = no result shown.
SMILES,KCNK9 inh,Kir21 block,hERG protect,KCNQ1 block,KCNK3 inh,KCNQ1 act
COc1ccc(-c2cc(N)n(S(=O)(=O)c3c(F)c(F)c(F)c(F)c3F)n2)cc1OC,i,-3.3,-36,i,-11*,8*
CC1=C(C(=O)OC(C)C)C(c2ccc(Cl)cc2)n2c(s/c(=C\c3ccc(OCC(=O)O)cc3)c2=O)=N1 (configuration not stated),i,-2,-1,7*,i,i
O=[N+]([O-])c1ccccc1C1Nc2cccc3cccc(c23)N1,i,0.62,-11,6*,i,i
CCOC(=O)Cn1nc(-c2ccccc2)c2ccccc2c1=O,i,0.05,-1,i,i,i
COc1ccc(CNCCC(c2ccc(OC(C)C)cc2)c2ccccc2OC)cc1 (configuration not stated),i,-7.4*,-20,9*,i,i
COc1ccccc1C(=O)NC(CCSC)C(=O)NNC(=O)C(C)Oc1ccccc1F (configuration not stated),x,x,x,x,i,x
CC(C)(NS(=O)(=O)OCC(Cl)(Cl)Cl)c1ccccc1,i,-4.1,0,i,i,i
CCOC(=O)C1=NN(C(=O)c2ccc(C)cc2)C(O)(c2ccc(Cl)cc2)C1 (configuration not stated),i,0.42,76*,i,i,79*
O=C(NC(=S)Nc1ccccc1)c1ccc(-c2ccccc2)cc1,i,-0.52,-6,i,i,i
COc1cccc(-n2nnnc2SCC(=O)Nc2ccc(NC(C)=O)cc2)c1,i,-2.1,-2,i,i,i
O=C(Nc1nc(-c2cc3ccccc3oc2=O)cs1)c1ccco1,i,2.5,0,i,i,i
CC(NC(=O)c1cccs1)C(S)c1ccccc1 (configuration not stated),-6.6*,-0.77,-6,i,i,i
CCOC(=O)C(=CNc1nc(-c2ccc3ccccc3c2)cs1)C(=O)OCC,i,0.27,-8,i,i,i
CCOC(=O)c1ccc(Oc2nc(NC(C)(C)C)nc(N(C)C)n2)cc1,i,0.17,-2,i,i,27*
COc1ccc2oc(C(=O)Nc3ccc(S(=O)(=O)N(C)C4CCN(C)CC4)cc3)c(C)c2c1,i,-0.37,-11,i,i,i
COc1ccc(C(C(=O)NC(C)(C)C)N(CCC(C)C)C(=O)CCC(=O)Nc2cc(C)on2)cc1 (configuration not stated),i,-0.13,-6,i,i,i
CCOCCN1CCN(c2c(CC)c(C)nc3cc(-c4cc(OC)cc(OC)c4)nn23)CC1,-7.2*,-0.93,-9,i,i,i
CCCCc1nc2ccccc2c(N)c1CCC (tested in a mixture with another compound),i,-8.3*,-9,i,i,i
CCCCn1nc(C(=O)Nc2ccccc2N2CCCC2)c2ccccc2c1=O,x,x,x,x,-8.7*,x
CCOC(=O)[C@@H]1CSCCS(=O)(=O)N1,x,x,x,x,i,x
CCOC(=O)C(=O)NCC(c1cccs1)S(=O)(=O)c1ccc(F)cc1 (configuration not stated),i,0.24,-8,i,i,i
COc1ccc(NC(=O)CN2CCN(CC(=O)Nc3cc(OC)cc(OC)c3)CC2)cc1,x,x,x,x,i,x
Cc1ccc(C)c(S(=O)(=O)NCC(c2ccc3c(c2)OCO3)N2CCOCC2)c1 (configuration not stated),i,1.4,-9,i,i,i
O=C(C1CCCC1)N1CCCC(Nc2ccc(F)cc2)C1 (configuration not stated),i,-0.02,-11,i,i,i
CSc1nc(N)nc(SCC(=O)C23CC4CC(CC(C4)C2)C3)c1C#N,-7.5*,-0.03,-16,i,i,i
Cc1ccc(C)c2sc(NC(=O)c3nc4ccccc4s3)nc12,i,0.39,8.9*,i,i,25*
NC(=O)c1cc([N+](=O)[O-])ccc1NCc1cccc(N)c1,x,x,x,x,i,x
CCN(C(=O)CCN1C(=O)/C(=C/c2ccccc2)SC1=S)C1CCS(=O)(=O)C1 (configuration not stated),i,0.42,-10,i,i,i
